This is an account of results in ChEMBL document CHEMBL4002591 (J Med Chem, 2017).

The structures appear in SMILES notation. Activity calls are given as the source filed them. The calls are words filed in the database; no cut-off is given here. Some results are limits rather than exact numbers.

Data set [1] addresses T1, Protein mono-ADP-ribosyltransferase PARP10 (Homo sapiens, UniProt Q53GL7).
T1 sequence (Q53GL7 whole entry): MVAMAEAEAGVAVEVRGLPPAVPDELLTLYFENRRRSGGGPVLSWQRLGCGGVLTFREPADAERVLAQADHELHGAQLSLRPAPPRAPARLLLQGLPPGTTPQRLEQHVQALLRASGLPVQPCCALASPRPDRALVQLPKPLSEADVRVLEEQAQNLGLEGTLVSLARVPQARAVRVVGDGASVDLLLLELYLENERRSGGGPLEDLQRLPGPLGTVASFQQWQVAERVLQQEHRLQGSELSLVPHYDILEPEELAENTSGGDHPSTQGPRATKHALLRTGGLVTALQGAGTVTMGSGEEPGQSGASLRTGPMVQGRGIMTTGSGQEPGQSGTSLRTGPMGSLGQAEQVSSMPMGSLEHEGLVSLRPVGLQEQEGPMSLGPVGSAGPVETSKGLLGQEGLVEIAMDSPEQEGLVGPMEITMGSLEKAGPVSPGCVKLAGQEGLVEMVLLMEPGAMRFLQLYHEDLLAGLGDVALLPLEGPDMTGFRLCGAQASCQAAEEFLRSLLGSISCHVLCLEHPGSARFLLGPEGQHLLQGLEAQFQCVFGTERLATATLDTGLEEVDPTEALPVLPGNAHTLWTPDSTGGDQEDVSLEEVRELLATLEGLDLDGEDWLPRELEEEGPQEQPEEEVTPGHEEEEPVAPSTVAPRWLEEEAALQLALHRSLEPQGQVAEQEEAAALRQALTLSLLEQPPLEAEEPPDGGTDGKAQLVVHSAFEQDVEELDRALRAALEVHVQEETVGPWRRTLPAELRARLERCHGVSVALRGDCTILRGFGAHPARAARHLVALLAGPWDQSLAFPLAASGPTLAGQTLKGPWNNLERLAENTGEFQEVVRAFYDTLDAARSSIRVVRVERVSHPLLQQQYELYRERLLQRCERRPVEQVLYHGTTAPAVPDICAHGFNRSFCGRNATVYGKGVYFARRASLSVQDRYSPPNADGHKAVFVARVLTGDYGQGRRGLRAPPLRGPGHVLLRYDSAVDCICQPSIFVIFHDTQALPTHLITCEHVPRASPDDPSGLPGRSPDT
In words: Inhibition of PARP10 (unknown origin).

The test system of the next data set is DLD-1. In words: Anti-proliferative activity against human DLD1 cells assessed as inhibition of colony formation at 1 uM measured after 18 days under normal serum condition by trypan blue staining based light microscopic analysis. The data set is classed as functional, cell-based. An outline of the steps:
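DLD-1 colony-forming assay under normal serum: 1000 cells/well, with 1.0 µM or 100 nM compound, or a 1% DMSO (v/v) vehicle control. Colonies were counted, n = 3.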

The target of data set [2] is T2, Protein mono-ADP-ribosyltransferase PARP15 (Homo sapiens, UniProt Q460N3).
T2 sequence (Q460N3 whole entry): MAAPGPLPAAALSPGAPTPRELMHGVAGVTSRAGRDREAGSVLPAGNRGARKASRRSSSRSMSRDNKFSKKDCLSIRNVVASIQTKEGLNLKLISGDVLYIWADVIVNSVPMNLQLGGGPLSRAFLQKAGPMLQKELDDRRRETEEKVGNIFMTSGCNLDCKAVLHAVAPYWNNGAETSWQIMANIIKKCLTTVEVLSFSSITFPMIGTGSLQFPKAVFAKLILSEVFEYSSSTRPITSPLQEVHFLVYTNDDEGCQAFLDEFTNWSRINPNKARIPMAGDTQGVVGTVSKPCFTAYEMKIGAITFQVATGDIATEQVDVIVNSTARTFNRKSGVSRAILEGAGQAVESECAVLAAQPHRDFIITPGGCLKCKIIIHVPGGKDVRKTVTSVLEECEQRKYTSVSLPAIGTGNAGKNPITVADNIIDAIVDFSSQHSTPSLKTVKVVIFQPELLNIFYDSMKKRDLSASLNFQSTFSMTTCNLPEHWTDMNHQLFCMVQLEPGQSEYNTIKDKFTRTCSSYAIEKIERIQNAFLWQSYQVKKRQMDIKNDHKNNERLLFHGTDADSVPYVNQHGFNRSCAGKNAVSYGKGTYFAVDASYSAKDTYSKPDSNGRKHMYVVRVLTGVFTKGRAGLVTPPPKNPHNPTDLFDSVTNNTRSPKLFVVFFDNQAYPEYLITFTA
Description: Inhibition of PARP15 (unknown origin).

A short description of data set [3]: Inhibition of tankyrase (unknown origin) expressed in TCF/LEF-HEK293 cells assessed as inhibition of Wnt/beta-catenin signaling pathway in Wnt3a conditioned medium measured after 20 hrs by luciferase reporter gene assay. The data set is classed as cell-based. The following applies: Homo sapiens. (In general: In a reporter assay the amount or activity of a reporter protein is the signal.)

The species entered for a further data set is Mus musculus. Description: Inhibition of TNKS in mouse 3T3L1 cells assessed as upregulation of GLUT4 by measuring increase in insulin-stimulated glucose uptake at 1 uM using 2-deoxy-D-[2,6-3H]glucose as substrate pretreated for 1 hr followed by insulin stimulation for 30 mins and subsequent addition of substrate measured after 5 mins by scintillation counter. Type of data set: cell-based. More on the design: scale not given: the % may be the effect or the level left. An outline of the steps:
(§1)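 3T3-L1 fibroblasts were grown in DMEM and differentiated to adipocytes with insulin, dexamethasone and isobutylmethylxanthine, then used 10-12 d later. Cells were serum-starved 2 h at 37°C and given compound for 1 h. After KRH washes (pH 7.4), cells were held 30 min with compound, with or without 100 nM insulin. 2-Deoxy-D-[2,6-³H]glucose was added for 5 min.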

The test system of the next data set is 3T3-L1. In words: Effect on glucose uptake in mouse 3T3L1 cells at 1 uM using 2-deoxy-D-[2,6-3H]glucose as substrate pretreated for 1 hr followed substrate addition measured after 5 mins by scintillation counter. The following applies: 3t3-l1, 5 min. Type of data set: ADME, cell-based. An outline of the steps:
as §1

Regarding `Cc1cccc2c(=O)[nH]c(CCC(=O)Nc3ccc(C(=O)Nc4cccc5cccnc45)cc3)nc12`, the IC50 in data set [1] is more than 100000 nM; in data set [2] it was more than 100000 nM; in data set [3] (read-out: IC50) it was 37 nM; in data set [3] (read-out: pIC50 (converted)), 37.2 nM. Besides, the inhibition entry in the data set on DLD-1 was “Active”. Also, the Activity in the data set listed under Mus musculus was 20%; with 3T3-L1, “Non-Toxic”.
`O=C(CCc1nc2ccccc2c(=O)[nH]1)Nc1ccc(C(=O)Nc2cccc3cccnc23)cc1`: the IC50 was more than 100000 nM in data set [1], more than 100000 nM in data set [2], 29 nM in data set [3] (read-out: IC50) and 28.8 nM in data set [3] (read-out: pIC50 (converted)). Moreover, in the data set with DLD-1, the inhibition entry was “Active”. The Activity was 20% in the data set listed under Mus musculus and “Non-Toxic” in the data set with 3T3-L1.
